Screening data (PubChem)
Sampled rows, rich in hits. Any-hit rate of the full collection: about 4.2%.
TMEM16A act: activates or potentiates the mouse TMEM16A chloride channel; Q8BHY3; HEK293 TMEM16A/YFP-H148Q/I152L, iodide quench fluorescence; active compounds read low; B-score at 10 µM; 340,000 tested, 0.3% active;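 active = fluorescence-ratio B-score plate-corrected deviation score at least 3 library SD below zero, with starting fluorescence score within 5 deviations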;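 note: channel opened by trigger with iodide after compound preincubation; score built on the fluorescence ratio of max minus min over baseline; more negative score means more quench and so TMEM16A activation or potentiation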
Target sequence (Q8BHY3 whole entry, looked up): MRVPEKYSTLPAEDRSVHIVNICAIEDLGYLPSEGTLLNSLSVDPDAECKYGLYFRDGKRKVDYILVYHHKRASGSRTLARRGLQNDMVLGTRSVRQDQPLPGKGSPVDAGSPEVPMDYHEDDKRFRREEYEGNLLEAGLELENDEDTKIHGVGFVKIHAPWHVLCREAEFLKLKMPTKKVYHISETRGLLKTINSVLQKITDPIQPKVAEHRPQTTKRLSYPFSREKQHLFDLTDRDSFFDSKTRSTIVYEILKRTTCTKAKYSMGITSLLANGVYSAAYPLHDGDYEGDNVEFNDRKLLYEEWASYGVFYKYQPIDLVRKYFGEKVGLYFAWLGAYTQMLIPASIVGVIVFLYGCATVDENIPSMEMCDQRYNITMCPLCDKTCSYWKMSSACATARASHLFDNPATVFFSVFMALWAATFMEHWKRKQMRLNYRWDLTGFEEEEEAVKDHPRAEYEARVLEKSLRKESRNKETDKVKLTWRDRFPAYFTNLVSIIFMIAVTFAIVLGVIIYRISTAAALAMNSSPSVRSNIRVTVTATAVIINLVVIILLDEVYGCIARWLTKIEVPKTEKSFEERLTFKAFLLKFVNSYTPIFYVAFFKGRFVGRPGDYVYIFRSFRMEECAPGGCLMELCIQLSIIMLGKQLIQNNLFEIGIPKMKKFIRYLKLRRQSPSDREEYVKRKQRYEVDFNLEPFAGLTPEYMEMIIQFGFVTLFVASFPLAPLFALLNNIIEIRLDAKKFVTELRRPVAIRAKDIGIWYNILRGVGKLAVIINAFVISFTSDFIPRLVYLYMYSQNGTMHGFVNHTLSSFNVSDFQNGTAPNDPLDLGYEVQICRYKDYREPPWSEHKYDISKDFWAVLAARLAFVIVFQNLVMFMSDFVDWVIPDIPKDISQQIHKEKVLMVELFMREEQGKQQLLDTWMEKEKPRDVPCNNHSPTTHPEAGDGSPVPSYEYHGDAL
XBP1 UPR activ: adaptive UPR (XBP1) activation | CHO-XBP1 luciferase reporter, IRE1-XBP1 UPR activation, luminescence; percent of tunicamycin response, DMSO as zero | activation, % at 20 µM | 330,000 tested, 0.33% active | AID 463104;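 active = versus positive control, 20 µM dose yields 30% or more activation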
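assay system = CHO-XBP1 luciferase reporter cells | amount = 1000 cells/well | buffer or medium = F12 plus 10% FBS | compound dosing = single point, 20 µM final compound, 1% DMSO | incubation = 16-18 h cell attachment at 37 °C, then 6 h compound exposure | detection = Steady-Glo luminescence read | controls = tunicamycin 10 µg/mL and vehicle-only wells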
ANO1 block: blocks the mouse calcium-activated chloride channel TMEM16A; Q8BHY3; HEK293 TMEM16A/YFP iodide influx fluorescence, ionomycin; normalized B-score (activity score, 25-100; higher = stronger inhibition) at 10 µM; 310,000 tested, 1.2% active; AID 588511;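 active = ratio plate-corrected score three or more library SD toward inhibition, starting fluorescence score within five deviations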;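 note: score derived from kinetic fluorescence span divided by baseline fluorescence per well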
CHOP inhibitor: blocks CHOP induction under ER stress. 220,000 tested, 3.8% active. CHO-K1 CHOP-promoter luciferase, tunicamycin-induced, 15-18 h. inhibition, % at 10 µM. AID 2732;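 active = compounds that reduced the stress-induced luciferase reporter signal by more than about 70% of percent inhibition, limit read from the data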
UPR CHOP act: apoptotic UPR (CHOP) activation; CHO-CHOP luciferase reporter, luminescence; percent of tunicamycin response over DMSO baseline; activation, % at 10 µM; 330,000 tested, 0.34% active;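 active = at 10 µM dose, activation of 40% or more, normalized to positive control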
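Test system: CHO-CHOP cells, stable luciferase reporter of PERK-eIF2a-CHOP signalling | Quantity: 500 CHO-CHOP cells per well | Buffer or medium: F12 plus 10% serum | Compound dosing: 10 µM single point, 0.5% DMSO | Schedule: 6 h compound treatment, 37 °C | Signal: Luciferase luminescence | Control set: Tunicamycin high control, DMSO low control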
Hep lipid drop: hepatic lipid droplet formation modulation. 240,000 tested, 0.4% active. AID 1656. AML12 mouse hepatocytes, oleate lipid droplets, BODIPY imaging. inhibition, % at 6.5 µM;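 active = lipid droplet intensity inhibited by at least 50%, with more than 500 cells counted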
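Technique: fluorescence imaging, 20x objective, two fields per well / Assay system: AML12 hepatocytes (mouse) / Measure: % inhibition of lipid droplet signal / Doses: 6.5 µM single-point dosing / Incubation: overnight exposure / Reagent: 100 µM oleic acid challenge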
Numbers stand for hits; 0 = inactive; - = not tested or not shown.

SMILES	TMEM16A act	XBP1 UPR activ	ANO1 block	CHOP inhibitor	UPR CHOP act	Hep lipid drop
CCOC(=O)C1=C(c2ccccc2)NC(SCC(=O)Nc2ccc(C)cc2)=C(C#N)C1c1ccco1 (centres undefined)	0	0	0	94	0	0
O=c1oc(Cl)c(Cl)c2ccccc12	0	0	0	0	88	-
O=C(Nc1nc(-c2ccccn2)cs1)c1cccc(S(=O)(=O)N2CCOCC2)c1	0	0	-	-	0	-
Nc1nc(N)nc(-c2cc(O)ccc2O)n1	0	0	-	-	0	-
COc1ccc(CCNC(=O)CCS(=O)(=O)c2ccc(C)cc2)cc1OC	0	0	0	0	0	0
Cc1[nH]n(-c2ccccc2)c(=O)c1/C=N/NC(=O)c1cccc(F)c1	0	0	0	-	0	-
COC(=O)CCCN1C(=O)NC(c2ccc(-c3ccccc3)cc2)C(C(=O)OCc2ccccc2)=C1C (centres undefined)	-	0	-	-	0	-
CCOc1ccc(C2=NNC(c3cccs3)=Nc3ccc(OC)cc32)cc1	0	0	0	0	0	0
O=C(CCCSc1nnc(SCCCC(=O)c2ccc(F)cc2)s1)c1ccc(F)cc1	0	0	25	0	0	-
Cc1nc2ccc(NC(=O)c3cccs3)cc2c(=O)n1Cc1ccc(Cl)cc1	0	0	100	0	0	0
COc1ccc(-c2ccc3c(c2)S(=O)(=O)c2cccc(C(=O)N4CCN(c5c(Cl)cncc5Cl)CC4)c2C3=O)cc1OC	0	0	-	-	0	-
O=C(COC(=O)CC(c1ccccc1)c1ccccc1)Nc1ccc(F)c(F)c1	-	0	100	0	0	0
CCCCOC(=O)NC(NCC(O)c1ccccc1)(C(F)(F)F)C(F)(F)F (centres undefined)	0	0	0	81	0	0
Cc1c(NC(=O)c2cc(Br)ccc2Cl)cccc1-n1cnnn1	0	0	-	-	0	-
COc1ccc(S(=O)(=O)N2CCCC(C(=O)NCc3cccnc3)C2)cc1 (centres undefined)	0	0	0	-	0	0
C[C@@H]1CC=C[C@H]2[C@H]1C(=O)N(Cc1ccccc1)[C@H]2c1ccc(F)c(Br)c1	-	-	-	76.4	-	0
Cc1ccc(NC(=O)COc2cccc(/C=C3\SC(=S)N(CCC(=O)O)C3=O)c2)cc1Cl	0	0	0	98.0	0	0
COc1cc(/C=C2\SC(=O)N(c3cccc(Cl)c3)C2=O)cc([N+](=O)[O-])c1O	-5.6	0	-	105	0	0
CCN=C1SC(C(=O)Nc2cc(Cl)cc(Cl)c2)CC(=O)N1CC (centres undefined)	0	0	0	74.6	0	0
C[C@H](NC(=O)/C(C#N)=C/c1ccc(O)c(O)c1)c1ccccc1	-	-	-	0	-	-
CCCc1ccc(OC(=O)c2ccc(O)cc2Cl)cc1	0	0	0	87	0	0
CCN(C(=O)COC(=O)c1ccc(SC)cc1OC)C1CCS(=O)(=O)C1 (centres undefined)	0	0	-	-	0	-
COC(=O)c1cc(S(=O)(=O)NCc2ccc(Br)cc2)c[nH]1	0	0	0	-	0	0
CCOC(=O)C(C)On1c(-n2nc(C)cc2C)nc2ccccc2c1=O (centres undefined)	0	0	0	-	0	0
O=C(CSc1nnc(CNC(=O)c2ccccc2)o1)NCC1CCCO1 (centres undefined)	0	0	0	-	0	0
SMILES	TMEM16A act	XBP1 UPR activ	ANO1 block	CHOP inhibitor	UPR CHOP act	Hep lipid drop
Cc1cccc(C(=O)NNC2=C(C(=O)C(F)(F)F)CCC2)c1O	0	0	100	0	0	0
Cc1cc(/C=N/Nc2ccc([N+](=O)[O-])cn2)c(C)n1-c1ccc(C(=O)O)cc1	0	0	0	0	0	0
COc1ccc(NS(=O)(=O)c2ccc(C)c(C(=O)NCC(c3ccco3)N(C)C)c2)cc1 (centres undefined)	0	0	0	-	0	-
COc1ccc(C(CNc2ccc(S(C)(=O)=O)cc2[N+](=O)[O-])N(C)C)cc1OC (centres undefined)	0	0	0	-	0	0
Cn1c(SCC(=O)c2ccc(O)c(O)c2)nnc1-c1ccccc1	0	0	0	-	0	-
Cc1ccc(NC(=S)Nc2ccc(Cl)c(Cl)c2)c(OC(F)F)c1	0	0	100	82	0	0
CCOC(=O)c1cnc(-n2nc(C)cc2C)nc1NCc1ccc2c(c1)OCO2	0	0	0	86.5	0	0
COc1cc(NC(=O)COc2ccc(-n3ccnc3)cc2)cc(OC)c1	0	0	0	0	0	0
Cc1ccc(S(=O)(=O)c2c(C)nn(-c3ccccc3)c2OC(=O)c2ccco2)cc1	0	0	0	102.8	0	0
C/C(=N\NC(=O)c1cc(O)ccc1O)c1cccc(NC(=O)c2cccc(Cl)c2)c1	0	0	0	-	0	0
CC(OC(=O)Cc1ccc(Cl)cc1)C(=O)NCCC1=CCCCC1 (centres undefined)	0	0	0	0	0	0
CCOc1ccc(Oc2c(/C=N/NC(=O)COc3ccccc3OC)c(C)nn2-c2ccccc2)cc1	0	0	0	85	0	-
O=C(Nc1cccc([N+](=O)[O-])c1)c1ccc2snnc2c1	0	0	0	-	0	0
CS(=O)(=O)c1ccc(C(=O)OCc2nnc(-c3ccc(Cl)cc3)o2)cc1[N+](=O)[O-]	0	0	25	79	0	0
Cc1cc(C(C)(C)C)oc1C(=O)NCCCNC(=O)c1oc(C(C)(C)C)cc1C	0	0	0	96	0	0
COc1cccc(N(C(=O)Cn2nnc(-c3cccs3)n2)C(C(=O)NC(C)C)c2ccc(C)o2)c1 (centres undefined)	0	0	0	93	0	-
CN1C(=O)/C(=C\c2ccc(OC(=O)c3ccco3)cc2)SC1=S	0	0	0	-	0	0
O=C(NCC12CC3CC(CC(C3)C1)C2)c1cc2n(n1)C(C(F)(F)F)CC(c1ccco1)N2 (centres undefined)	0	0	0	101.6	0	-
CC1(C)N=C(SCC(=O)Nc2ccc(Cl)cc2Cl)C(c2ccccc2)=N1	0	0	0	76	0	0
Cc1nn(Cc2ccc(Cl)c(Cl)c2)c(C)c1NC(=O)c1cc(-c2ccco2)on1	0	0	0	87	0	0
CCCCCCC(=O)N1CCN(c2cc3c(cc2F)c(=O)c(C(=O)O)cn3CC)CC1	0	0	0	-	0	-
CCN(CC)CCNc1ncnc2c1[nH]c1ccc(OC)cc12	-	0	0	0	0	-
Cc1cccc(C)c1OCc1nc2ccccc2c(=O)n1/N=C/c1c[nH]c2ccccc12	0	0	0	84.9	0	0
O=C(CSc1nnc(NC(=O)c2ccccc2[N+](=O)[O-])s1)NCc1ccco1	0	0	0	-	0	0
Cc1cc(/C=N/n2c(COc3ccccc3C)nc3ccccc3c2=O)c(O)c([N+](=O)[O-])c1	0	0	100	0	0	0
COc1ccc(C(=O)N2CCc3[nH]nc(-c4ccccc4)c3C2)cc1	0	0	0	-	0	0
